Experiments:
[1] = system: aldosterone and cortisol; conditions: cited from earlier work
[2] = system: blood pressure, ACTH-stimulated cortisol; conditions: primary hypertension, all doses tested; cited from earlier work
[3] = system: urine aldosterone; experiment: 24-hour urine aldosterone excretion after multiple dosing; format: in vivo, human; conditions: spironolactone 25 mg/d
Method in brief: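 Once-daily oral dosing for 8 days in healthy adults (0.1–100 mg; solution in degassed Sprite; double-dummy with an MR antagonist capsule). Urine pooled over 24 h from pre-dose Day 3 to pre-dose Day 4, and from pre-dose Day 7 to pre-dose Day 8, and assayed for aldosterone. Data ln-transformed and fitted with a mixed model (fixed treatment and period, random subject). Ratios of LS geometric means with 90% CIs.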

[4] = system: plasma aldosterone; experiment: Basal plasma aldosterone concentration; format: in vivo, human; conditions: multiple dose, model estimate (CV%)
[5] = system: plasma aldosterone, corticosterone, 11-deoxycorticosterone; experiment: IV ACTH challenge Day 8: plasma aldosterone and precursors; format: in vivo, human
Method in brief: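 After 8 days of oral once-daily dosing in healthy adults, an IV ACTH challenge was given 1 h post-dose on Day 8. Plasma aldosterone, corticosterone and 11-deoxycorticosterone were drawn at −15 min (baseline) and at 30 and 60 min post-challenge. Read-out was change from pre-challenge, averaged over 30 and 60 min. Stimulated aldosterone was fitted with a hyperbolic Imax model against dose and plasma drug level.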

[6] = system: plasma cortisol and 11-deoxycortisol (CYP11B1); experiment: IV ACTH challenge Day 8: plasma cortisol and 11-deoxycortisol; format: in vivo, human; conditions: spironolactone 25 mg/d
Method in brief: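 IV ACTH challenge 1 h after the Day 8 oral dose, following daily dosing at 0.1–100 mg in healthy adults (crossover with placebo and an MR antagonist). Plasma cortisol and 11-deoxycortisol were drawn at −15, 30 and 60 min. Read-out was mean change from pre-challenge, with cortisol expressed as the average post-challenge concentration over the 1-h period.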

[7] = system: serum K+; experiment: Basal serum potassium after multiple dosing; format: in vivo, human; conditions: model estimate (CV%)
[8] = system: serum K+; experiment: Oral K+ challenge Day 7: serum K+ and K+ renal clearance; format: in vivo, human
Method in brief: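 On Day 7 of once-daily oral dosing, healthy adults received an oral 40 mEq K+ load 3 h post-dose. Dietary K+ that day was cut by 40 mEq to hold daily intake at 125 mEq. Serum K+ was followed for 5 h post-challenge, and Cavg was taken over 5 h. Renal clearance = urinary excretion / serum AUC. Post-challenge K+ was fitted with a hyperbolic Emax model (additive above placebo).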

[9] = system: urinary K+ excretion; experiment: 24-hour urinary K+ excretion Days 3 and 7; format: in vivo, human; conditions: spironolactone 25 mg/d
[10] = Safety and tolerability in healthy subjects; format: in vivo, human; conditions: multiple administration, ASEB
Method in brief: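 Two studies in healthy adults confined to the unit: a single ascending oral dose (0.1–300 mg) and once-daily dosing for 8 days (0.1–100 mg) with placebo and an MR antagonist in double-dummy crossover. Safety covered vital signs, ECG, and hepatic and renal laboratory tests. Blood pressure was taken repeatedly over Days 3 and 7. Average MAP = area under the MAP–time curve to 24 h divided by 24 h.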

[11] = cited from earlier work

Structure (SMILES): N#Cc1ccc([C@H]2CCc3cncn32)c(F)c1 [LCI699]
- plasma and 24-h urinary aldosterone ([1]; Na+-depleted healthy volunteers, dose-dependent): decreased both plasma and 24-h urinary aldosterone
- ACTH-stimulated aldosterone elevation ([1]; all three doses (0.5, 1 and 3 mg)): inhibited ACTH-stimulated aldosterone elevation
- ACTH-stimulated cortisol production ([1]; higher dose of 3 mg): significantly inhibited ACTH-stimulated cortisol production
- ACTH-stimulated cortisol production [2]: significantly inhibited ACTH-stimulated cortisol production

Structure (SMILES): CC(=O)S[C@@H]1CC2=CC(=O)CC[C@]2(C)[C@H]2CC[C@@]3(C)[C@@H](CC[C@@]34CCC(=O)O4)[C@H]12 [Spironolactone]
- effect on urine aldosterone excretion [3]: elevated urine aldosterone excretion
- Spironolactone (50 mg) effect on PAC [4]: 49 (19%) pg/ml
- effect on PAC following the ACTH challenge ([5]; spironolactone 25 mg/d, Day 8): no effect on PAC
- Spironolactone (50 mg) effect on PAC ([5]; stimulated, post-ACTH, model estimate (CV%)): 18 (89%) pg/ml
- plasma cortisol after ACTH challenge compared to placebo [6]: No differences
- Spironolactone (50 mg) effect on K+ [7]: 0.02 (232%) mM
- average serum K+ over 5 h post oral K+ challenge (Cavg, mean±SD) ([8]; spironolactone 25 mg/d, Day 7): 4.5 ± 0.2 mmol/L
- Spironolactone (50 mg) effect on K+ ([8]; stimulated, post-K+ challenge, model estimate (CV%)): 0.09 (68%) mM
- 24-hour urinary K+ excretion (mean±SD) ([9]; Day 3, placebo 99±19): 97 ± 20 mmol
- 24-hour urinary K+ excretion (mean±SD) ([9]; Day 7, placebo 110±23): 117 ± 17 mmol
- effects on mean arterial pressure (MAP) [10]: no clear effects

Structure (SMILES): C[C@]12CCC(=O)C=C1CC[C@@H]1[C@@H]2[C@@H](O)C[C@]2(C=O)[C@@H](C(=O)CO)CC[C@@H]12 [aldosterone]
- disappearance half-life of radiolabeled aldosterone [11]: 35 min

From article PMC5843917 (Journal of the Renin-Angiotensin-Aldosterone System: JRAAS, 2017)
